Compound activity deposited in PubChem by several laboratories.
Compounds with a hit are over-represented: about 2.5% of the library has one in this group of screens.
SMARCA2 act: SMARCA2 (BRM) function activators, primary screen, cell-based, luminescence, high throughput | MG213 cells, MMTV-luciferase reporter, dexamethasone, overnight | activation, % at 9.1 µM | 1% of 370,000 active; in the data active = activation above about 7.8%
SR-BI DiI inh: inhibitors of SR-BI mediated HDL lipid uptake, primary screen, ldlA[mSR-BI] cells, fluorescence, single point; inhibition, % at 12.5 µM; Scavenger receptor class B member 1 (Mus musculus), Q61009; AID 488896, 2010; ldlA[mSR-BI] CHO cells, DiI-HDL uptake fluorescence, 3 h; 0.96% of 320,000 active;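 active = mean replicate inhibition of at least 70% and a set share of replicates each scoring 70 or more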
Target sequence (Q61009 whole entry, looked up): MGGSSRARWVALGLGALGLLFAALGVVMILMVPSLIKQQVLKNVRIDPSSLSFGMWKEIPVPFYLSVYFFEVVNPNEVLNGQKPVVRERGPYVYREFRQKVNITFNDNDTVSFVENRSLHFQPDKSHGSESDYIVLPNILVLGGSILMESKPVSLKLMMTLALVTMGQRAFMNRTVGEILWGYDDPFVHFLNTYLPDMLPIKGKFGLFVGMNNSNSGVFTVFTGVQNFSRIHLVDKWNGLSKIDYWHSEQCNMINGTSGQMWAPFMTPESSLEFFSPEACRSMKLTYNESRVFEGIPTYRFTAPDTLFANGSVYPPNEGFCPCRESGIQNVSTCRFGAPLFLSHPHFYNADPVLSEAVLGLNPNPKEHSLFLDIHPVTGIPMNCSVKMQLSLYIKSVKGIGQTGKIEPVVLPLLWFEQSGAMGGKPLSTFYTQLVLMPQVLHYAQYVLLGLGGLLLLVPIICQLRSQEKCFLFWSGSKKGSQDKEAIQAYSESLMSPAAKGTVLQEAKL
Vif inh: HIV Vif self-association inhibitors, primary screen, imaging, HEK293T, single point; 0.35% of 340,000 active; HEK293T cells, Vif self-association by quenched fluorescence, 24 h; inhibition, % at 7.49 µM; in the data active = inhibition above about 50%, passing the limit was not always enough
SR-BI uptake up: activators of SR-BI mediated DiI-HDL uptake, primary screen, ldlA[mSR-BI] CHO cells, DiI fluorescence. 0.096% of 320,000 active. activation, % at 12.5 µM. AID 504775, 2011. 3 h; 100 = double the neutral-control signal;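 active = mean replicate activation of at least 60% and every replicate at or above 60%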
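Test system: SR-BI-overexpressing, LDLR-lacking CHO cells; Also added: labelled HDL, 10 µg/mL; Measured by: bottom-read cell fluorescence after medium removal, ex 550/em 595 nm; Timing: 3 h uptake period with compound, 37 °C; Buffer or medium: F12, 0.5% BSA, 25 mM HEPES; Doses: single compound concentration, delivered by pin transfer.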
H9c2 TAG inh: inhibitors of triacylglycerol accumulation, primary screen, cell-based, uHTS, fluorescence, H9c2; H9c2 cells, Nile Red lipid (TAG) fluorescence; cells loaded with 200 µM oleic acid; inhibition, % at 12.5 µM; 0.66% of 230,000 active;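 active = pattern-corrected inhibition of lipid staining of at least 50% with the nuclear-stain viability signal not falling by more than 50%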
Each line names hits and unclear results; the compound was inactive in the other large screens.

CCCn1cnnc1CNC(=O)[C@@H](Cc1ccccc1)NC(=O)[C@H]1O[C@@H](n2ccc(=O)[nH]c2=O)[C@H](O)[C@@H]1O	none (no result: SR-BI DiI inh, Vif inh, SR-BI uptake up, H9c2 TAG inh)
O=C(NC1CCCC1)C1CSCCS(=O)(=O)N1Cc1ccc(F)cc1 (stereo unspecified)	none (no result: SR-BI DiI inh, Vif inh, SR-BI uptake up, H9c2 TAG inh)
O=[N+]([O-])c1ccccc1Nc1c2ccccc2nc2ccccc12	SR-BI DiI inh 77
COc1ccc(NS(=O)(=O)c2cccc(C(=O)N/N=C/c3cn(-c4ccccc4)nc3-c3ccc(OC)cc3)c2)cc1	none (no result: SR-BI DiI inh, SR-BI uptake up)
CCOc1ccc(-c2c(C(=O)N/N=C/c3ccc(C)o3)nnn2-c2nonc2N)cc1	SR-BI DiI inh 75.8 (no result: H9c2 TAG inh)
CCN1CCCC1CNC(=O)c1ccc2c(c1)NC(=O)/C(=C\c1ccccc1Cl)S2 (stereo unspecified)	none (no result: SR-BI DiI inh, SR-BI uptake up)
Cc1ccc(NC(=O)Cc2ccc(-c3ccccc3)cc2)nc1	none (no result: Vif inh)
O=C(N[C@H](C(=O)N1CCC[C@H]1C(=O)NC1CCCC1)C1CCCCC1)c1cccs1	none (no result: SR-BI DiI inh, Vif inh, SR-BI uptake up, H9c2 TAG inh)
COc1ccc(C)cc1NC(=O)c1cnc2scc(C)n2c1=O	none
CSc1nnc2c(n1)C[C@H](c1ccccc1)[C@@H](C)[C@@H](C(=O)N1CCCC1)C2	none (no result: SR-BI DiI inh, Vif inh, SR-BI uptake up, H9c2 TAG inh)
COCCNc1nc(NCCOC)c2sc(-c3ccccc3)cc2n1	none (no result: SR-BI DiI inh, SR-BI uptake up)
COc1ccc(NC(=O)N(C)C[C@H]2Oc3c(NS(=O)(=O)c4cccs4)cccc3C(=O)N([C@@H](C)CO)C[C@@H]2C)cc1	none
COc1ccc(CNC(=O)COC(=O)c2cc(S(=O)(=O)N3CCOCC3)ccc2O)cc1OC	Vif inh 51
COc1ccccc1NS(=O)(=O)c1cc(NC(=O)c2ccncc2)ccc1N1CCOCC1	none (no result: H9c2 TAG inh)
O=C(CN(CCc1ccccc1)S(=O)(=O)c1ccc(Cl)s1)N1CCOCC1	none (no result: SR-BI DiI inh, Vif inh, SR-BI uptake up, H9c2 TAG inh)
COc1ccc(NC(=O)CSc2nc(C3CC3)nc3ccccc23)cc1	none (no result: H9c2 TAG inh)
COc1cc(-c2noc(C)c2/C=C/c2cccc([N+](=O)[O-])c2)cc(OC)c1OC	SR-BI DiI inh 81.0
Cc1cc(=O)oc2cc(OCC(=O)OCC(=O)N(C)C3CCS(=O)(=O)C3)ccc12 (stereo unspecified)	none (no result: SR-BI DiI inh, SR-BI uptake up)
COc1ccc(-c2cc(C(F)(F)F)n3nc(C(=O)Nc4c(C)n(C)n(-c5ccccc5)c4=O)c(Cl)c3n2)cc1	SR-BI DiI inh 79
CCOc1cccc(C(=O)Nc2ccc(NC(=O)c3cc4ccccc4o3)c(OC)c2)c1	SR-BI DiI inh 72, Vif inh 71 (no result: H9c2 TAG inh)
C=CSc1sc(Cl)c(N2CCOCC2)c1[N+](=O)[O-]	none
COc1ccc2[nH]c3c(=O)n(/N=C/[C@H]4C(C)C=C(C)CC4C)c(=O)[nH]c3c2c1 (stereo partly specified)	none (no result: H9c2 TAG inh)
Cc1ccc(CONC(=O)/N=C/N(C)C)cc1	Vif inh 63
CCCCNC(=O)C1(C(=O)c2ccc(OC)cc2)CC(c2ccccn2)=NO1 (stereo unspecified)	none (no result: SR-BI DiI inh, Vif inh, SR-BI uptake up, H9c2 TAG inh)
CC1(C(=O)NC2CCCC2)CCC(=O)N1CCOc1ccccc1 (stereo unspecified)	none (no result: SR-BI DiI inh, Vif inh, SR-BI uptake up, H9c2 TAG inh)
CC1=NN(c2nc3ccccc3[nH]2)C(=O)C1Cc1ccccc1 (stereo unspecified)	H9c2 TAG inh 53.5 (no result: SMARCA2 act, SR-BI DiI inh, SR-BI uptake up)
Cc1ccccc1C(=O)Nc1ccc(N2CCOCC2)nc1	Vif inh 52.8
N#CCCn1cc(/C=N/NC(N)=S)c(-c2ccccc2)n1	SR-BI DiI inh 79
CCCC(=O)Nc1c(-c2ccccc2)c(=O)c(C)nn1-c1ccc(C)cc1	SR-BI uptake up 315
COc1ccc(/C=C/C(=O)Oc2cccc(/C=N/NC(=O)c3cccc(F)c3)c2)cc1	SR-BI DiI inh 73.5
CC(=O)c1ccc(OCC(O)CN2CCN(S(=O)(=O)c3c(C)c(C)cc(C)c3C)CC2)cc1 (stereo unspecified)	SR-BI DiI inh 85.6 (no result: H9c2 TAG inh)
CCOc1ccccc1/C=N/NC(=O)c1cccc(S(=O)(=O)N(CC)CC)c1	SR-BI DiI inh 77
COc1ccc(-c2oc3ccccc3c2C#CC(C)(C)O)cc1	SR-BI DiI inh 79
